The text below walks through data of ChEMBL document CHEMBL2331185, “Structures and cytotoxic evaluation of new and known acyclic Ene-Ynes from an American Samoa Petrosia sp. Sponge” (J Nat Prod, 2013).

Structures are written as SMILES.

Experiment [1] in a line: Cytotoxicity against human H460 cells after 96 hrs by CellTiter-Glo luminescent assay. The format is functional, cell-based. The following applies: NCI-H460, 96 h. Put shortly:
(§1)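 Tumour cells grown in 96-well plates without or with continuous test compound for 96 h. Growth measured by CellTiter-Glo luminescence. IC50 is the concentration inhibiting growth by 50% relative to untreated cells. Two separate replicate experiments.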

Experiment [2] deals with A2058. Briefly: Selectivity index, ratio of IC50 for human IMR90 cells to IC50 for human A2058 cells. It is filed as functional. Put shortly:
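SI calculated from the relative IC50 response of quiescent IMR-90 fibroblasts versus A2058 melanoma cells. IMR-90 IC50 comes from the 96 h low-serum quiescent assay; A2058 IC50 comes from the 96 h continuous-exposure proliferating assay. Both read by CellTiter-Glo.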

Another experiment relates to IMR-90. Briefly: Cytotoxicity against human IMR90 cells after 96 hrs by CellTiter-Glo luminescent assay. Conditions: IMR-90, 96 h. The format is cell-based. The method, boiled down: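 Fibroblasts grown 4 days to confluency in MEM with 10% FBS, L-glutamine and penicillin/streptomycin. After washing, cells were held 3 more days in MEM with 0.1% FBS to reach quiescence. Compound added, then incubation 96 h at 37°C. Viability measured as cellular ATP by CellTiter-Glo.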
On the technique in general: Cellular ATP, detected with luciferase, serves as a proxy for viable cell number.

In experiment [3] the test system is A2058. The experiment is described as follows: Cytotoxicity against human A2058 cells after 96 hrs by CellTiter-Glo luminescent assay. The format is functional, cell-based. The following applies: A2058, 96 h. The method, boiled down: as §1
Experiment [4] in a line: Cytotoxicity against human H522-T1 cells after 96 hrs by CellTiter-Glo luminescent assay. The following applies: H522-T1, 96 h. The format is functional, cell-based. Put shortly:
as §1

Turning to `C#C[C@H](O)/C=C/CCCCCCCCCC#CCCCCCCCCCCCC/C=C\C#CC(=O)O`, the concentration for half-maximal inhibition (IC50) in experiment [1] was 7300 nM; in the experiment on IMR-90, 400 nM; in the experiment on A2058 [3], 6400 nM; in experiment [4], 8400 nM. The “Ratio IC50” value in the experiment on A2058 [2] is reported as 0.1.

Consider `C#C[C@H](O)/C=C/CCCCCCCC#C/C=C\CCCCCCCCCCCC/C=C\C#CC(=O)O`, for which the concentration for half-maximal inhibition (IC50) was determined as 3100 nM in experiment [1], 300 nM in the experiment on IMR-90, 3800 nM with A2058 [3] and 4600 nM in experiment [4]. Besides, the “Ratio IC50” value in the experiment on A2058 [2] was found to be 0.1.

For the molecule `C#C[C@H](O)/C=C/CCCCCCCCCCC/C=C/C(O)CCCCCCCCC/C=C\C#CC(=O)O` (stereo partly drawn), the half-inhibitory concentration (IC50) in experiment [1] was over 10000 nM; with IMR-90 it was 200 nM; in the experiment on A2058 [3], 8100 nM; in experiment [4], over 10000 nM. The “Ratio IC50” value in the experiment on A2058 [2] worked out at 0.

With `C#CC(O)/C=C/CCCCCCCCC/C=C\CCCCCCCCCCCC(O)C#CC#CCO` (stereo not drawn), the IC50 in experiment [1] is 400 nM; with IMR-90 it was 400 nM; in the experiment on A2058 [3] it was 400 nM; in experiment [4], 800 nM. In addition, in the experiment on A2058 [2], the “Ratio IC50” value came to 1.

As for `C#CC(O)/C=C/CCCCCCCC#C/C=C\CCCCCCCCCCCC(O)C#CC#CCO` (stereo not drawn), the IC50 in experiment [1] is 1000 nM; in the experiment on IMR-90, 300 nM; in the experiment with A2058 [3], 400 nM; in experiment [4], 600 nM. The “Ratio IC50” value in the experiment with A2058 [2] is listed as 0.8.

Turning to `C#CC(O)/C=C/CCCCCCCC#C/C=C\CCCCCCCCCCCCCC(O)C#CC#CCO` (stereo not drawn), the IC50 in experiment [1] was determined as 700 nM; in the experiment with IMR-90, 500 nM; in the experiment on A2058 [3] it was 800 nM; in experiment [4], 1100 nM. Also, the “Ratio IC50” value with A2058 [2] is 0.6.

For `C#CC(O)/C=C/CCCCCCCCCCCC#CCCCCCCCCCCCC(O)C#CC#CCO` (stereo not drawn), the IC50 amounted to 1200 nM in experiment [1], 1600 nM with IMR-90, 1300 nM in the experiment on A2058 [3] and 2700 nM in experiment [4]. For the same molecule, in the experiment with A2058 [2], the “Ratio IC50” value is listed as 1.2.

Regarding `C#CC(O)/C=C/CCCCCCCCCC(O)CCCCCCCCCCCC(O)C#CC#CCO` (stereo not drawn), the half-inhibitory concentration (IC50) is 800 nM in experiment [1], 800 nM with A2058 [3] and 1200 nM in experiment [4].

On to `CC[C@]1(O)C[C@@H]2CN(CCc3c([nH]c4ccccc34)[C@@](C(=O)OC)(c3cc4c(cc3OC)N(C)[C@H]3[C@@](O)(C(=O)OC)[C@H](OC(C)=O)[C@]5(CC)C=CCN6CC[C@]43[C@@H]65)C2)C1` [VINBLASTINE], for which the 50% inhibitory concentration (IC50) in experiment [1] is 2 nM; in the experiment with IMR-90, over 1000 nM; in the experiment on A2058 [3], 4 nM; in experiment [4], 9 nM. In the experiment with A2058 [2], the “Ratio IC50” value is given as over 250.

One may read the IC50 as the concentration that gives 50% inhibition. A lower IC50 goes with higher potency.
